Here are results for 1 compound from ChEMBL document CHEMBL4392827, “Tryptamine derivatives disarm colistin resistance in polymyxin-resistant gram-negative bacteria” (Bioorg Med Chem, 2019).

The test system of data set [1] is Acinetobacter baumannii. Briefly: Potentiation of colistin-induced antimicrobial activity against colistin-resistant Acinetobacter baumannii isolate 3942 assessed as fold reduction in colistin MIC at 20 uM after 18 hrs by broth microdilution assay. It counts as functional. An outline of the steps: (§1)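 CLSI-adapted broth microdilution. Bacteria were grown 4–6 h in cation-adjusted Mueller-Hinton broth and subcultured to 5 ×10^5 CFU/mL. The subculture was dosed with adjuvant from DMSO stock at a constant final concentration, then colistin was added and serially diluted across wells. Plates were incubated stationary at 37°C for 18 h and the MIC recorded. Fold reduction is relative to the colistin MIC without adjuvant.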
A general note: In broth dilution the organism is exposed to a series of concentrations in liquid medium.

Data set [2] relates to Klebsiella pneumoniae. Nature of the data set: Induction of membrane permeabilization in colistin-resistant Klebsiella pneumoniae isolate C3 at 60 uM measured after 1 hr by SYTO-9/propidium iodide staining based fluorescence assay relative to control. It is filed as functional. The method, boiled down: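 Cells were grown overnight in CAMHB at 37°C, diluted 1:10 and grown 4 h more to an OD600 of ~0.3. They were pelleted, washed with sterile water and resuspended at 1/10 volume in water containing compound. After 1 h at 37°C with shaking, cells were washed and stained with SYTO-9/propidium iodide (1:1, 3 μL/mL) for 15 min at RT. Emission was read at 530 and 645 nm (excitation 485 nm), and the green/red ratio was expressed as % of the untreated control.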

In data set [3] the test system is Klebsiella pneumoniae. Nature of the data set: Potentiation of colistin-induced antimicrobial activity against Klebsiella pneumoniae ATCC BAA-2146 expressing NDM1 gene assessed as fold reduction in colistin MIC at 60 uM after 18 hrs by broth microdilution assay. It counts as functional. An outline of the steps: (§2)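 Bacteria grown 4–6 h in cation-adjusted Mueller-Hinton broth and diluted to 5 ×10^5 CFU/mL. Adjuvant from DMSO stock held at fixed 60 μM while colistin is twofold serially diluted in the same adjuvant-dosed broth. Plates sealed and kept stationary at 37°C for 18 h. Colistin MIC read and fold reduction taken relative to colistin alone.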

Data set [4] concerns Acinetobacter baumannii. Briefly: Potentiation of colistin-induced antimicrobial activity against colistin-resistant Acinetobacter baumannii isolate 3942 assessed as fold reduction in colistin MIC at 60 uM after 18 hrs by broth microdilution assay. It is filed as functional. An outline of the steps: (§3)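 Checkerboard-style resensitization following adapted CLSI broth microdilution. Bacteria were grown 4–6 h in CAMHB and subcultured to 5×10^5 CFU/mL. Adjuvant was added from DMSO stock and held constant while colistin was serially diluted in the dosed subculture. Plates were incubated stationary at 37°C for 18 h, then MICs were read. Fold reduction was taken relative to the colistin MIC without adjuvant.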

In data set [5] the test system is Acinetobacter baumannii. Nature of the data set: Potentiation of colistin-induced antimicrobial activity against colistin-resistant Acinetobacter baumannii isolate 3941 assessed as fold reduction in colistin MIC at 60 uM after 18 hrs by broth microdilution assay. It is filed as functional. An outline of the steps:
as §3

Data set [6] relates to Acinetobacter baumannii. Briefly: Potentiation of colistin-induced antimicrobial activity against colistin-resistant Acinetobacter baumannii isolate 3942 assessed as fold reduction in colistin MIC at 40 uM after 18 hrs by broth microdilution assay. It is filed as functional. The method, boiled down:
as §1

For a further data set, the system named is Escherichia coli. Nature of the data set: Toxicity in Escherichia coli ATCC 25922 after 18 hrs by broth microdilution assay. Particulars: in vitro. It is filed as organism-based. An outline of the steps:
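Single-agent MIC per CLSI broth microdilution. Cells from a 4–6 h culture in cation-adjusted Mueller-Hinton broth adjusted to 5 ×10^5 CFU/mL. Compound (DMSO stock) added to 200 μM top concentration and twofold serially diluted six times, with an untreated control row. Plates sealed and incubated stationary at 37°C for 18 h before MIC read.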

The subject of data set [7] is Acinetobacter baumannii. Briefly: Potentiation of colistin-induced antimicrobial activity against colistin-resistant Acinetobacter baumannii isolate 3942 assessed as fold reduction in colistin MIC at 5 uM after 18 hrs by broth microdilution assay. It counts as functional. An outline of the steps: as §1
Data set [8] concerns Acinetobacter baumannii. Nature of the data set: Potentiation of colistin-induced antimicrobial activity against Acinetobacter baumannii ATCC 17978 assessed as fold reduction in colistin MIC at 60 uM after 18 hrs by broth microdilution assay. It counts as functional. The method, boiled down: as §2
Data set [9] has as its system Klebsiella pneumoniae. Nature of the data set: Potentiation of colistin-induced antimicrobial activity against colistin-resistant Klebsiella pneumoniae isolate C3 assessed as fold reduction in colistin MIC at 50 uM after 18 hrs by broth microdilution assay. It counts as functional. The method, boiled down:
as §1

Data set [10] relates to Acinetobacter baumannii. Briefly: Potentiation of colistin-induced antimicrobial activity against colistin-resistant Acinetobacter baumannii isolate 3942 after 18 hrs by broth microdilution assay. It counts as functional, organism-based. An outline of the steps: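 Colistin MIC was determined by adapted CLSI broth microdilution in CAMHB (5×10^5 CFU/mL inoculum), with adjuvant held at fixed levels of 5, 10, 15, 20, 30, 40, 50 or 60 μM. Adjuvant was dosed from DMSO stock while colistin was serially diluted. Plates were incubated stationary at 37°C for 18 h. Fold reduction was taken versus colistin alone.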

In data set [11] the test system is Acinetobacter baumannii. Briefly: Potentiation of colistin-induced antimicrobial activity against colistin-sensitive Acinetobacter baumannii 5075 assessed as fold reduction in colistin MIC at 60 uM after 18 hrs by broth microdilution assay. It is filed as functional. The method, boiled down: as §2
The subject of data set [12] is Klebsiella pneumoniae. Nature of the data set: Potentiation of colistin-induced antimicrobial activity against colistin-resistant Klebsiella pneumoniae isolate C3 assessed as fold reduction in colistin MIC at 5 uM after 18 hrs by broth microdilution assay. It counts as functional. An outline of the steps: as §1
For data set [13], the system named is Klebsiella pneumoniae. Briefly: Potentiation of colistin-induced antimicrobial activity against colistin-resistant Klebsiella pneumoniae isolate C3 assessed as fold reduction in colistin MIC at 60 uM incubated for 2 to 24 hrs under shaking condition in presence of 0.001% triton X-100 by broth microdilution assay. It counts as functional.
Data set [14] deals with Klebsiella pneumoniae. Nature of the data set: Potentiation of colistin-induced antimicrobial activity against colistin-resistant Klebsiella pneumoniae isolate C3 assessed as fold reduction in colistin MIC at 15 uM after 18 hrs by broth microdilution assay. It is filed as functional. The method, boiled down: as §1
The subject of data set [15] is Acinetobacter baumannii. Briefly: Potentiation of colistin-induced antimicrobial activity against colistin-resistant Acinetobacter baumannii ATCC 17978 expressing mcr1 gene assessed as fold reduction in colistin MIC at 60 uM after 18 hrs by broth microdilution assay. It is filed as functional. An outline of the steps: as §3
For data set [16], the system named is Acinetobacter baumannii. Nature of the data set: Potentiation of colistin-induced antimicrobial activity against colistin-resistant Acinetobacter baumannii 4106 assessed as fold reduction in colistin MIC at 60 uM after 18 hrs by broth microdilution assay. It counts as functional. An outline of the steps: as §3

Each structure is given as a SMILES string.

In the case of `O=C(NCc1c[nH]c2ccccc12)c1cc(Br)c(Br)[nH]1`, the “fold change (FC)” value in the data set on Acinetobacter baumannii [1] is listed as 16; with Klebsiella pneumoniae [2], 1.5; in the data set on Klebsiella pneumoniae [3] it was 0; in the data set with Acinetobacter baumannii [4], 2048; with Acinetobacter baumannii [5] it was 1024; in the data set with Acinetobacter baumannii [6], 256. Also, the “fold change (FC)” value worked out at 0 with Acinetobacter baumannii [7]; 4 in the data set on Acinetobacter baumannii [8]; 512 with Klebsiella pneumoniae [9]; 4 with Acinetobacter baumannii [11]; 4 in the data set with Klebsiella pneumoniae [12]; 2048 with Klebsiella pneumoniae [13]. For the same compound, the entries for the “fold change (FC)” value with Klebsiella pneumoniae [14], in the data set with Acinetobacter baumannii [15] and in the data set on Acinetobacter baumannii [16] were 64, 32 and 2048, respectively. Besides, the MIC in the data set on Escherichia coli is above 200 µM. Also, in the data set with Acinetobacter baumannii [10], the Activity result was “Dose-dependent effect”.
